Measurements published in ChEMBL document CHEMBL1126113, “Para-substituted Phe3 deltorphin analogues: enhanced selectivity of halogenated derivatives for delta opioid receptor sites” (J Med Chem, 1992).

Key:
[1] = species on record: Cavia porcellus; assay: Concentration required to inhibit electrically induced twitch by 50% in guinea pig ileum(GPI).; format: functional
[2] = target: Mu-type opioid receptor (Rattus norvegicus, UniProt P33535); assay: Binding affinity against opioid receptor mu in rats by displacing [3H]-DAGO
Sequence of Mu-type opioid receptor (P33535 whole entry): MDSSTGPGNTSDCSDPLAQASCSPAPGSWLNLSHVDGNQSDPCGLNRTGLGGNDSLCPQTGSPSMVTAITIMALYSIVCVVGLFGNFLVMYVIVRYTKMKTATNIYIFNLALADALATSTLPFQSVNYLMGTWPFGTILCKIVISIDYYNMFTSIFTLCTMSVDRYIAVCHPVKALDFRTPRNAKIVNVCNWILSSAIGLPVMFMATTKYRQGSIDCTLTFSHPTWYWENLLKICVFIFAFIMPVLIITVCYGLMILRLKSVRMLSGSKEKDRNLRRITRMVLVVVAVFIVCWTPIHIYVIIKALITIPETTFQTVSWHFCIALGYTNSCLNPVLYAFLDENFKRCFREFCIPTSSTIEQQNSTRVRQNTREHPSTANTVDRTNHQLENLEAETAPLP

[3] = species on record: Mus musculus; assay: Concentration required to inhibit electrically induced twitch by 50% in mouse vas deferens(MVD).; format: functional
Procedure, shortened: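 Mouse vas deferens field-stimulated at 0.1 Hz, 1 ms, 40 V; twitch recorded with an isometric transducer. Peptide doses added to the aerated bath, with three to four washes at 10-min intervals between doses. IC50 from log-dose curves, normalized against a dermorphin or morphine standard run on each tissue.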

[4] = target: Delta-type opioid receptor (Rattus norvegicus, UniProt P33533); assay: Binding affinity against opioid receptor delta in rats by displacing [3H]DPDPE
Sequence of Delta-type opioid receptor (P33533 whole entry): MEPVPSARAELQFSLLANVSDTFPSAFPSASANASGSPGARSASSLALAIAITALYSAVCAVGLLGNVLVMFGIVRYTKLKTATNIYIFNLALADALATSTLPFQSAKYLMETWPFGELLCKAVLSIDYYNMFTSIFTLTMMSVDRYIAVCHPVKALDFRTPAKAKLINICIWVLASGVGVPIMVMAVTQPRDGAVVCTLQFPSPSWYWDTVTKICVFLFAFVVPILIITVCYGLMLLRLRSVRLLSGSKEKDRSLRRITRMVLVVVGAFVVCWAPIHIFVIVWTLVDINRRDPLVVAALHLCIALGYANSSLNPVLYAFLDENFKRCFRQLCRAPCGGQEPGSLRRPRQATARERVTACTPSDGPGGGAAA

Molecule `CC(C)[C@H](NC(=O)[C@H](CC(=O)O)NC(=O)[C@H](Cc1ccc(Br)cc1)NC(=O)[C@@H](C)NC(=O)[C@@H](N)Cc1ccc(O)cc1)C(=O)N[C@H](C(=O)NCC(N)=O)C(C)C` has an IC50 [1] of 7000 nM, a Ki [2] of 4790 nM and an IC50 [3] of 1.1 nM. The Ki [4] was 2.39 nM.
`CC(C)[C@H](NC(=O)[C@H](CC(=O)O)NC(=O)[C@H](Cc1ccc(N)cc1)NC(=O)[C@@H](C)NC(=O)[C@@H](N)Cc1ccc(O)cc1)C(=O)N[C@H](C(=O)NCC(N)=O)C(C)C` showed an IC50 [1] of over 10000 nM, a Ki [2] of 506 nM and an IC50 [3] of 1100 nM. For the same molecule, the Ki [4] was 33.9 nM.
`CC(C)[C@H](NC(=O)[C@H](CCC(=O)O)NC(=O)[C@H](Cc1ccc(N)cc1)NC(=O)[C@@H](C)NC(=O)[C@@H](N)Cc1ccc(O)cc1)C(=O)N[C@H](C(=O)NCC(N)=O)C(C)C` showed an IC50 [1] of over 10000 nM, a Ki [2] of 2460 nM and an IC50 [3] of 300 nM. For the same molecule, the Ki [4] was 48.1 nM.
`CC(C)[C@H](NC(=O)[C@H](CC(=O)O)NC(=O)[C@H](Cc1ccc(I)cc1)NC(=O)[C@@H](C)NC(=O)[C@@H](N)Cc1ccc(O)cc1)C(=O)N[C@H](C(=O)NCC(N)=O)C(C)C` showed an IC50 [1] of over 10000 nM, a Ki [2] of 1410 nM and an IC50 [3] of 17 nM. The Ki [4] was 1.62 nM.
Molecule `CC(C)[C@H](NC(=O)[C@H](CC(=O)O)NC(=O)[C@H](Cc1ccc([N+](=O)[O-])cc1)NC(=O)[C@@H](C)NC(=O)[C@@H](N)Cc1ccc(O)cc1)C(=O)N[C@H](C(=O)NCC(N)=O)C(C)C` has an IC50 [1] of over 10000 nM, a Ki [2] of 2390 nM and an IC50 [3] of 1200 nM. The Ki [4] was 71.8 nM.
Molecule `CC(C)[C@H](NC(=O)[C@H](CCC(=O)O)NC(=O)[C@H](Cc1ccc([N+](=O)[O-])cc1)NC(=O)[C@@H](C)NC(=O)[C@@H](N)Cc1ccc(O)cc1)C(=O)N[C@H](C(=O)NCC(N)=O)C(C)C` has an IC50 [1] of over 10000 nM, a Ki [2] of 1430 nM and an IC50 [3] of 430 nM. For the same molecule, the Ki [4] was 101 nM.
`CC(C)[C@H](NC(=O)[C@H](CC(=O)O)NC(=O)[C@H](Cc1ccc(F)cc1)NC(=O)[C@@H](C)NC(=O)[C@@H](N)Cc1ccc(O)cc1)C(=O)N[C@H](C(=O)NCC(N)=O)C(C)C` was tested, and the IC50 [1] was 1100 nM, the Ki [2] was 554 nM and the IC50 [3] was 3.5 nM. For the same molecule, the Ki [4] was 0.51 nM.
In the case of `CC(C)[C@H](NC(=O)[C@H](CC(=O)O)NC(=O)[C@H](Cc1ccc(Cl)cc1)NC(=O)[C@@H](C)NC(=O)[C@@H](N)Cc1ccc(O)cc1)C(=O)N[C@H](C(=O)NCC(N)=O)C(C)C`, the IC50 [1] is reported as 1800 nM, the Ki [2] is reported as 287 nM and the IC50 [3] is reported as 0.16 nM. For the same molecule, the Ki [4] was 1.58 nM.
With `CC(C)[C@H](NC(=O)[C@H](CC(=O)O)NC(=O)[C@H](Cc1ccccc1)NC(=O)[C@@H](C)NC(=O)[C@@H](N)Cc1ccc(O)cc1)C(=O)N[C@H](C(=O)NCC(N)=O)C(C)C` [DELTORPHIN C] the IC50 [1] was 420 nM, the Ki [2] was 272 nM and the IC50 [3] was 0.14 nM. For the same molecule, the Ki [4] was 0.24 nM.
`CC(C)[C@H](NC(=O)[C@H](CCC(=O)O)NC(=O)[C@H](Cc1ccccc1)NC(=O)[C@H](C)NC(=O)[C@@H](N)Cc1ccc(O)cc1)C(=O)N[C@H](C(=O)NCC(=O)O)C(C)C` [DELTORPHINE II] showed an IC50 [1] of 5200 nM, an IC50 [3] of 0.75 nM and a Ki [4] of 0.12 nM.
